MrgX1 agonist – activates human MrgX1 receptor signaling; Q96LB2; MrgX1-HEK293 cells, Fluo-4 calcium fluorescence, agonist mode; hits give high values; B-score at 10 µM; hit rate 0.44% among 310,000;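 active = calcium response B-score plate-corrected fluorescence ratio at least 3 library SD, with starting fluorescence B-score inside 5 SD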
Target sequence (Q96LB2 whole entry, looked up): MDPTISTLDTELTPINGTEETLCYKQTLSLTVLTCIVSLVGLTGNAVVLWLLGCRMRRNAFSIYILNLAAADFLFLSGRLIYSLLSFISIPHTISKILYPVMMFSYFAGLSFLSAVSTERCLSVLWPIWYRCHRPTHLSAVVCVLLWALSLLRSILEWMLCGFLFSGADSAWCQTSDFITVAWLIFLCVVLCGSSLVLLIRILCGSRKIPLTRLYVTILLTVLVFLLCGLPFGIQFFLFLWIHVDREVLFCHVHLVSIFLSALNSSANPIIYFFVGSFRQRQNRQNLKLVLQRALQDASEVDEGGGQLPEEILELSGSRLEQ
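System – MrgX1-expressing HEK293 cells · Incubation – cells plated overnight, dye loaded 0.5 h 37 °C, 0.5 h room temperature · Technique – kinetic Fluo-4 NW fluorescence of intracellular calcium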
RGS4 act – RGS4 potentiation or activation; HEK293 M3R/inducible RGS4, carbachol calcium flux Fluo4; hits give low values; B-score at 10 µM; hit rate 0.92% among 310,000;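 active = B-score of the integrated calcium signal more than 4 SD below the library mean, with starting fluorescence not abnormally high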;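 note: negative B-score means reduced calcium response which marks RGS4 activation or potentiation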
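System – HEK293 FlpIn-TREx cells, stable M3R, doxycycline-inducible RGS4 · Reagent – ECmax carbachol challenge · Times – compound preincubation 20 min at room temperature before agonist · Technique – Fluo4 fluorescence kinetic imaging of calcium · Measure – B score of integrated Fluo4 ratio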
MrgX1 antagonist – blocks BAM8-22 activation of human MrgX1 receptor. MRGX1-HEK293 calcium flux, Fluo-4, BAM8-22 antagonism; hits give low values. B-score at 10 µM. AID 588676. hit rate 1.3% among 310,000;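 active = calcium-response B-score plate-corrected more than 3 library SD below zero, starting fluorescence within 5 deviations, no agonist response on first addition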;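 note: peak minus trough fluorescence over baseline after final BAM8-22 challenge near maximal dose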
RGS4 inh – human RGS4 inhibition | P49798 | HEK293 M3R/RGS4 inducible, Fluo-4 calcium flux; hits give high values; triggered by carbachol at its EC20 | B-score at 10 µM | hit rate 0.45% among 310,000 | AID 463165;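 active = B-score, a plate-corrected calcium signal, over three deviations above library mean, with baseline fluorescence within five deviations of library mean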;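 note: RGS4 expression induced by doxycycline in cells with stable M3 receptor; B-score is computed from the integrated fluorescence ratio over baseline after carbachol; higher B-score means a larger calcium signal and so more RGS4 inhibition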
Target sequence (P49798 whole entry, looked up): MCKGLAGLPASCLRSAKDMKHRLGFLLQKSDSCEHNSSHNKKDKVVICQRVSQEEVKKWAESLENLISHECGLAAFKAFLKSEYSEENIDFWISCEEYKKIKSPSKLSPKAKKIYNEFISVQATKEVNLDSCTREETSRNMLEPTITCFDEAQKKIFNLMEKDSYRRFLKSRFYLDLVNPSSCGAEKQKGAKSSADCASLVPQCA
MrgX1 allo act – human MrgX1 positive allosteric modulation, primary screen; Q96LB2; MrgX1-HEK293, Fluo-4 calcium flux, FDSS; hits give high values; B-score at 10 µM; hit rate 0.63% among 310,000; AID 588675;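 active = plate-corrected calcium response at least 3 library SD above typical, normal starting fluorescence, not activating the receptor alone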;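 note: compound read alongside a low EC10 to EC30 dose of BAM8-22 agonist; peak minus trough fluorescence over baseline measured at the second addition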
RGS4 activ val – confirmation of RGS4 activators; hit rate 89% among 1,100; inhibition, % at 10 µM; HEK293 M3R/RGS4 inducible, carbachol calcium flux Fluo4; shares compounds with RGS4 act;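 active = inhibition above 3 SD of the buffer control wells, cut at about 41% in these data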;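 note: signal is the integrated peak-minus-minimum Fluo4 fluorescence over baseline ratio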
M3R Ca counter – counter-screen for RGS4 activators: effect in non-induced cells. shares compounds with RGS4 act. hit rate 82% among 1,100. AID 602283. HEK293 M3R non-induced RGS4, Fluo4 calcium flux; after carbachol challenge at its EC90. inhibition, % at 10 µM;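 active = inhibition exceeding 3 SD of buffer-only control wells, cut at about 26% in these data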;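 note: percent drop in integrated peak-minus-baseline over baseline Fluo4 ratio after carbachol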
MrgX1 ag reconf – confirmation of human MrgX1 receptor agonists; shares compounds with MrgX1 agonist; MrgX1-HEK293, Fluo-4 calcium fluorescence, FDSS; activation, % at 10 µM; hit rate 78% among 600;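 active = calcium signal rise, corrected for plate position, at least 3 library SD high, with starting brightness within 5 such deviations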; note: reference of the scale not given here
MrgX1 allo conf – reconfirmed allosteric activator of human MrgX1 receptor; MrgX1-HEK293, Fluo-4 calcium fluorescence, FDSS; activation (ratio percentage), % at 10 µM; shares compounds with MrgX1 allo act; hit rate 13% among 1,200;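 active = ratio at least 3 SD above the weak peptide control, stable starting fluorescence, no direct agonism earlier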;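 note: compound followed by low BAM8-22 agonist challenge near EC20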
MrgX1 ant reconf – human MrgX1 receptor antagonism, re-confirmation screen | MrgX1-HEK293, BAM8-22 calcium flux, Fluo-4; hits give low values | shares compounds with MrgX1 antagonist | remaining BAM8-22 calcium response % of control (hits give low values), % at 10 µM | AID 602420 | hit rate 19% among 2,300;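 active = remaining agonist calcium response no higher than 100% minus 3 SD of agonist-only control wells, with starting fluorescence near control levels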;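 note: agonist BAM8-22 given at a near maximal EC90 to ECmax level; peak minus minimum fluorescence divided by baseline after agonist addition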
HEK293 Ca flux – MrgX1 antagonist counter-screen hit in parental HEK293 cells. shares compounds with MrgX1 antagonist. AID 624111. fluorescence ratio F(max-min)/F0 at 10 µM. hit rate 2% among 4,000. Fluo-4 calcium fluorescence, FDSS;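 active = duplicate-averaged calcium fluorescence ratio at least three times the standard deviation of buffer wells, a nonspecific response in parental cells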
HEK293 Ca counter – counter-screen for MrgX1 allosteric activators: effect in parental HEK293 cells. shares compounds with MrgX1 antagonist. parental HEK293 calcium flux, Fluo-4 fluorescence ratio; hits give high values. fluorescence ratio F(max-min)/F0 at 10 µM. hit rate 0.4% among 4,000. AID 624114;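 active = calcium fluorescence ratio, averaged over duplicates, at least 3 SD of the buffer-well ratio, meaning a nonspecific response in receptor-free cells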;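 note: untransfected parental HEK293 lacking MrgX1 used as counterscreen for MrgX1 allosteric activators; fluorescence change taken during the second addition on a kinetic imager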
HEK293 Ca cntr2 – activity in parental HEK293 cells lacking MrgX1 receptor. shares compounds with MrgX1 antagonist. AID 624115. Fluo-4 calcium fluorescence (FDSS); hits give high values. hit rate 8.7% among 4,000. fluorescence ratio F(max-min)/F0 at 10 µM;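 active = calcium fluorescence ratio at least three times the spread of buffer wells, meaning a non-specific response in parental cells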
Active calls of the source: *; i = inactive; x = not tested or not shown. Only some compounds are listed: those with a hit (about 3.5% of all), similar ones and a draw of the others.

SMILES	MrgX1 agonist	RGS4 act	MrgX1 antagonist	RGS4 inh	MrgX1 allo act	RGS4 activ val	M3R Ca counter	MrgX1 ant reconf	HEK293 Ca flux	HEK293 Ca counter	HEK293 Ca cntr2	others
CCN(CC)CCOC(=O)C1(c2ccc([N+](=O)[O-])cc2)CCCC1	i	x	i	x	i	x	x	x	x	x	x
CCOC(=O)C1=C(Cc2ccc(F)cc2)C(=O)c2ccccc2C1=O	108*	-9.1*	i	i	i	89*	46*	x	i	i	54*	MrgX1 ag reconf=163%*
CCOC(=O)c1cnc2c(C)cccc2c1NCc1ccco1	i	-12*	i	i	7.6*	92*	94*	x	i	i	i	MrgX1 allo conf=i
Cc1cc(-c2cccs2)c2c(N)c(C(=O)c3ccc4c(c3)OCO4)sc2n1	i	-7.9*	-8.3*	i	i	93*	96*	i	0.65*	i	i
O=C(NCCc1ccccc1)NC(Cc1ccccc1)C(=O)O (stereo unspecified)	i	i	i	i	i	x	x	x	x	x	x
CCN(CC)CCOC(=O)c1c(C)oc2ccc(OC)cc12	i	-7.8*	-5.2*	i	i	67*	84*	i	i	i	i
CCOC(=O)c1ccc(NC(=S)N2CCSC2c2ccc(Cl)cc2)cc1 (stereo unspecified)	i	-8.8*	-6.3*	i	i	94*	91*	58%*	i	49*	i
CCCc1cc(=O)oc2cc(OCc3ccc(C(=O)O)cc3)ccc12	i	i	i	i	i	x	x	x	x	x	x
Cc1cc(N2CCCCC2)nc2ccc(NC(=O)c3ccc(Br)o3)cc12	i	-7.7*	-6.9*	i	i	72*	84*	i	i	i	i
CCCCc1ccc(N/C(N)=N/c2nc(C)cc(C)n2)cc1	87*	-9.6*	i	i	i	38*	84*	x	i	i	113*	MrgX1 ag reconf=511%*
Cc1cc2ccccc2nc1SCC(=O)N1c2ccccc2CC1C (stereo unspecified)	i	i	i	i	i	x	x	x	x	x	x
CC(C)[C@H](NC(=O)c1ccccc1Cl)C(=O)OCc1cc([N+](=O)[O-])cc2c1OCOC2	i	i	i	i	i	x	x	x	x	x	x
CN(Cc1ccccc1)c1nc2c(c(=O)n(C)c(=O)n2C)n1CCCc1ccccc1	i	-8.5*	i	i	8.9*	75*	84*	x	i	i	i	MrgX1 allo conf=i
COc1cc(OC)c(C=O)c(OC(=O)N2CCOCC2)c1	i	i	i	i	i	x	x	x	x	x	x
CN(C)S(=O)(=O)N1CCC(Oc2cccc(C(=O)NC3CCCCC3)c2)CC1	i	i	i	i	i	x	x	x	x	x	x
COc1ccc(OC)c(NCc2nnc(-c3ccccc3)o2)c1	i	i	i	i	i	x	x	x	x	x	x
CCn1c(C)c(Br)c(=O)c(C(=O)OC)c1-c1ccc(Cl)cc1	i	i	i	i	i	x	x	x	x	x	x
Cc1c(C(=O)Nc2ccccc2)c2ccc(C(F)(F)F)cc2n1O	i	i	i	i	i	x	x	x	x	x	x
O=[N+]([O-])c1ccc(NNS(=O)(=O)c2cc(Cl)ccc2Cl)nc1	i	i	i	i	i	x	x	x	x	x	x
CNS(=O)(=O)c1cccc(C(=O)OCc2cc(=O)oc3c(C)c(O)ccc23)c1	i	-8.2*	-9.4*	i	i	85*	70*	54%*	i	i	i
CCN(CC)CC#CCC(O)(c1ccccc1)C1CCCC1 (stereo unspecified)	i	-7.9*	-8.7*	i	i	94*	91*	i	i	i	i
COc1cccc(-c2csc(N3CCN(C(=O)Nc4ccc(Cl)cc4)CC3)n2)c1	i	-8.4*	-6.1*	i	i	87*	56*	75%*	i	i	i
Nc1nc(-c2ccccc2)cc(C(F)(F)F)n1	i	i	i	i	i	x	x	x	x	x	x
O=S(=O)(Nc1cc2nc3ccccc3nc2n1Cc1ccccc1)c1ccc(Cl)cc1	45*	-14*	i	i	i	94*	88*	x	0.037*	i	i	MrgX1 ag reconf=i
COc1ccc(CN(C)Cc2c(O)ccc3cc(Br)ccc23)cc1OC	i	i	i	i	i	x	x	x	x	x	x
SMILES	MrgX1 agonist	RGS4 act	MrgX1 antagonist	RGS4 inh	MrgX1 allo act	RGS4 activ val	M3R Ca counter	MrgX1 ant reconf	HEK293 Ca flux	HEK293 Ca counter	HEK293 Ca cntr2	others
COc1ccccc1C(=O)Nc1nc(-c2ccc(S(=O)(=O)N3CCOCC3)cc2)cs1	i	-9.6*	-8.3*	i	i	92*	58*	51%*	i	i	i
COc1ccc(Nc2nnc(-c3ccc(O)cc3)c3ccccc23)cc1	i	-9.3*	-8.4*	i	i	82*	43*	i	i	54*	i
CS(=O)(=O)c1sc(C#N)c2c1C(=O)CC(c1ccccc1)C2 (stereo unspecified)	37*	-9*	i	i	i	53*	0	x	i	i	53*	MrgX1 ag reconf=257%*
CCOC(=O)C1=C(O)CSC1=Nc1cccc2ccccc12	i	i	i	i	i	x	x	x	x	x	x
CCC(C(=O)OCC(=O)Nc1cccc(C(C)=O)c1)c1ccccc1 (stereo unspecified)	i	i	i	i	i	x	x	x	x	x	x
CN1CCCN(C(=O)CSc2ccccc2)CC1	i	i	i	i	i	x	x	x	x	x	x

Screens deposited in PubChem by Johns Hopkins Ion Channel Center.
